Measured values taken from ChEMBL document CHEMBL1124560, “New 2-substituted indoloquinone mitomycin analogues” (J Med Chem, 1989).
In brackets after ≈: the same amount, converted by molar mass.

Legend:
A549 [1] = experiment: Antitumor activity against A549 human lung carcinoma cell line; type: functional, cell-based
Procedure, shortened: (§1)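 Crystal violet staining of cultured tumour cells. The stain was solubilized in 0.1 M AcOH-EtOH (1:1 v/v) and optical density read at 590 nm. IC50 came from linear regression of the absorbance data. Compounds were in DMSO vehicle; mitomycin C was in DMSO/saline. Indoloquinone values are the mean of two experiments per cell line.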

B16 = experiment: Antitumor activity against B16-BN murine melanoma cell line; type: functional, cell-based; conditions: Mus musculus; procedure, shortened: as §1
B16-F10 = experiment: Antitumor activity against B16-F10 murine melanoma cell line; type: functional, cell-based; conditions: Mus musculus; procedure, shortened: as §1
HCT-116 [2] = experiment: Antitumor activity against HCT116 human colon carcinoma cell line; type: functional, cell-based; procedure, shortened: as §1
Homo sapiens = species on record: Homo sapiens; experiment: Antitumor activity against moser human colon carcinoma cell line; type: functional; procedure, shortened: as §1
P388 [3] = experiment: Maximum effect against P388 murine leukemia in mice at a dose of 25.6 mg/kg; type: functional, Mus musculus
[4] = Antitumor activity against SW1271 human lung carcinoma cell line; type: functional, cell-based; procedure, shortened: as §1
P388 [5] = experiment: Minimum effective dose of compound against P388 murine leukemia in mice; type: functional; conditions: Mus musculus, read-out: MED
Procedure, shortened: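 P388 ascites leukemia (10^6 cells) in CDF1 female mice, dosed once on day 1, six mice per dose, saline controls (10). Minimal effective dose defined as dose giving % T/C = 125, from median survival times.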

P388 [6] = experiment: Maximum effect on P388 murine leukemia in mice at a dose of 32.0 mg/kg; type: functional, Mus musculus
Procedure, shortened: (§2)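 P388 leukemia, 10^6 ascites cells implanted in CDF1 female mice; single dose on day 1, six mice per dose, 10 saline controls, concurrent mitomycin C control group per experiment. Max effect = % T/C (median survival time treated/control × 100) at optimal dose.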

P388 [7] = experiment: Maximum effect on P388 murine leukemia in mice at a dose of 12.8 mg/kg; type: functional, Mus musculus; procedure, shortened: as §2
P388 [8] = experiment: Maximum effect on P388 murine leukemia in mice at a dose of 6.4 mg/kg; type: functional, Mus musculus
[9] = Antitumor activity against SW900 human lung carcinoma cell line; type: functional, cell-based; procedure, shortened: as §1
P388 [10] = experiment: Maximum effect on P388 murine leukemia in mice at a dose of 25.6 mg/kg
A549 [11] = experiment: Antitumor activity against A549 human lung carcinoma cell line in experiment 1; type: functional, cell-based
Procedure, shortened: (§3)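 Cell growth in A549 and HCT-116 cultures was read by tetrazolium staining, with an IC50 reported for each of two separate experiments.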

A549 [12] = experiment: Antitumor activity against A549 human lung carcinoma cell line in experiment 2; type: functional, cell-based; procedure, shortened: as §3
HCT-116 [13] = experiment: Antitumor activity against HCT116 human colon carcinoma cell line experiment 1; type: functional, cell-based; procedure, shortened: as §3
HCT-116 [14] = experiment: Antitumor activity against HCT116 human colon carcinoma cell line experiment 2; type: functional, cell-based; procedure, shortened: as §3
P388 [15] = experiment: Maximum effect on P388 murine leukemia in mice at a dose of 51.2 mg/kg; type: functional, Mus musculus

| IC50 (A549 [1]) | IC50 (B16) | IC50 (B16-F10) | IC50 (HCT-116 [2]) | IC50 (Homo sapiens) | IC50 [4] | IC50 [9] | IC50 (A549 [11]) | IC50 (A549 [12]) | IC50 (HCT-116 [13]) | IC50 (HCT-116 [14]) | Compound | T/C (P388 [3]) | minimal effective dose (P388 [5]) | T/C (P388 [6]) | T/C (P388 [7]) | T/C (P388 [8]) | T/C (P388 [10]) | T/C (P388 [15]) |
| --- | --- | --- | --- | --- | --- | --- | --- | --- | --- | --- | --- | --- | --- | --- | --- | --- | --- | --- |
| 1.6 µg/mL (≈ 4.39 µM) | 9.5 µg/mL (≈ 26.1 µM) | 13.3 µg/mL (≈ 36.5 µM) | 3.7 µg/mL (≈ 10.2 µM) | 3.1 µg/mL (≈ 8.51 µM) | 7.9 µg/mL (≈ 21.7 µM) |  |  |  |  |  | CNC(=O)OCc1c2c(n(C)c1COC(=O)NC)C(O)=C(C)C(=N)C2=O | 120% |  |  |  |  |  |  |
|  |  | < 0.03 µg/mL | < 0.03 µg/mL | < 0.03 µg/mL | 0.14 µg/mL (≈ 0.369 µM) | < 0.03 µg/mL |  |  |  |  | CNC(=O)OCc1c2c(n(C)c1COC(=O)NC)C(=O)C(C)=C(OC)C2=O |  |  |  |  | 100% |  |  |
| > 3.1 µg/mL | 14 µg/mL (≈ 40.1 µM) | > 31 µg/mL | > 31 µg/mL | 12.8 µg/mL (≈ 36.6 µM) | > 31 µg/mL |  |  |  |  |  | CNC(=O)OCc1c2c(n(C)c1COC(C)=O)C(O)=C(C)C(=N)C2=O |  |  |  |  |  | 105% |  |
|  |  |  |  |  |  |  | 0.075 µg/mL (≈ 0.198 µM) | 0.065 µg/mL (≈ 0.172 µM) | 0.06 µg/mL (≈ 0.159 µM) | 0.06 µg/mL (≈ 0.159 µM) | CNC(=O)OCc1c2c(n(C)c1C(C)OC(C)=O)C(=O)C(C)=C(OC)C2=O (stereo unspecified) |  |  |  |  |  |  |  |
|  |  | 0.2 µg/mL (≈ 0.549 µM) | 0.065 µg/mL (≈ 0.178 µM) | 0.09 µg/mL (≈ 0.247 µM) | 0.47 µg/mL (≈ 1.29 µM) | 0.04 µg/mL (≈ 0.11 µM) |  |  |  |  | CNC(=O)OCc1c2c(n(C)c1COC(C)=O)C(=O)C(C)=C(OC)C2=O |  |  |  |  |  |  | 105% |
| 0.47 µg/mL (≈ 1.41 µM) | 3.6 µg/mL (≈ 10.8 µM) | 1.5 µg/mL (≈ 4.49 µM) | 1.1 µg/mL (≈ 3.29 µM) | 2.8 µg/mL (≈ 8.37 µM) | 8.1 µg/mL (≈ 24.2 µM) | 0.24 µg/mL (≈ 0.718 µM) | 0.015 µg/mL (≈ 0.0449 µM) | 0.08 µg/mL (≈ 0.239 µM) | 0.015 µg/mL (≈ 0.0449 µM) | 0.01 µg/mL (≈ 0.0299 µM) | CO[C@@]12[C@H](COC(N)=O)C3=C(C(=O)C(C)=C(N)C3=O)N1C[C@@H]1N[C@@H]12 [MITOMYCIN] |  |  |  |  |  |  |  |

| Compound | IC50 (A549 [1]) | IC50 (B16) | IC50 (B16-F10) | IC50 (HCT-116 [2]) | IC50 (Homo sapiens) | IC50 [4] | IC50 [9] | IC50 (A549 [11]) | IC50 (A549 [12]) | IC50 (HCT-116 [13]) | IC50 (HCT-116 [14]) | T/C (P388 [3]) | minimal effective dose (P388 [5]) | T/C (P388 [6]) | T/C (P388 [7]) | T/C (P388 [8]) | T/C (P388 [10]) | T/C (P388 [15]) |
| --- | --- | --- | --- | --- | --- | --- | --- | --- | --- | --- | --- | --- | --- | --- | --- | --- | --- | --- |
| CNC(=O)OCc1c2c(n(C)c1COC(=O)NC)C(=O)C(C)=C(N1CC1)C2=O | 0.03 µg/mL (≈ 0.0768 µM) | 1.6 µg/mL (≈ 4.1 µM) | 0.66 µg/mL (≈ 1.69 µM) | 0.17 µg/mL (≈ 0.435 µM) | 0.13 µg/mL (≈ 0.333 µM) | 2.7 µg/mL (≈ 6.92 µM) |  |  |  |  |  |  | 14.5 mg/kg | 145% |  |  |  |  |
| CNC(=O)OCc1c2c(n(C)c1COC(C)=O)C(=O)C(C)=C(N1CC1)C2=O | < 0.02 µg/mL | 0.27 µg/mL (≈ 0.719 µM) | 0.39 µg/mL (≈ 1.04 µM) | 0.065 µg/mL (≈ 0.173 µM) | 0.035 µg/mL (≈ 0.0932 µM) | 0.73 µg/mL (≈ 1.94 µM) |  |  |  |  |  |  |  |  | 114% |  |  |  |
